Laboratory results as given in publication PMC9476207 (ACS Omega, 2022).

Columns and labels:
Test in all cases: NCI-60 single-dose antiproliferative screen
Assay type in all cases: cell-based
K-562 = conditions: Homo sapiens, K562, 48 h, read-out: growth percent
Summary of the method: (§1)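 NCI-60 protocol. Lines were grown in RPMI 1640 with 5% FBS and 2 mM L-glutamine, plated and incubated 24 h at 37 °C; time-zero plates were TCA-fixed. The test compound was dissolved in DMSO, diluted in medium with 50 μg/mL gentamicin and given once at a final 10^-5 M (DMSO control) for 48 h. Cells were fixed with cold TCA (1 h, 4 °C) and stained with 0.4% SRB in 1% acetic acid for 10 min. Dye was dissolved in 10 mM Trizma base and read at 515 nm. Growth percent was calculated from time-zero, test and control ODs.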

MOLT-4 = conditions: Homo sapiens, MOLT-4, 48 h, read-out: growth percent
Summary of the method: as §1

SR = conditions: Homo sapiens, 48 h, read-out: growth percent
Summary of the method: (§2)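 Cells grown in RPMI 1640 with 5% FBS and 2 mM L-glutamine, plated and held 24 h at 37 °C; time-zero plates TCA-fixed. DMSO stocks were diluted in gentamicin-containing medium to a final 10^-5 M, with a DMSO-only control. Exposure 48 h, 5% CO2. Adherent cells TCA-fixed 1 h at 4 °C, stained with 0.4% SRB, solubilised in 10 mM Trizma base, read at 515 nm. Growth percent derived from ODtzero, ODtest and ODctrl.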

A549/ATCC = conditions: Homo sapiens, A549, 48 h, read-out: growth percent
Summary of the method: as §1

EKVX = conditions: Homo sapiens, 48 h, read-out: growth percent
Summary of the method: as §1

HOP-62 = conditions: Homo sapiens, HOP-62, 48 h, read-out: growth percent
Summary of the method: as §1

NCI-H522 = conditions: Homo sapiens, NCI-H522, 48 h, read-out: growth percent
Summary of the method: as §1

HCC-2998 = conditions: Homo sapiens, HCC 2998, 48 h, read-out: growth percent
Summary of the method: as §1

SF-295 = conditions: Homo sapiens, SF-295, 48 h, read-out: growth percent
Summary of the method: as §1

SNB-19 = conditions: Homo sapiens, SNB-19, 48 h, read-out: growth percent
Summary of the method: as §2

MALME-3M = conditions: Homo sapiens, 48 h, read-out: growth percent
Summary of the method: as §1

SK-MEL-28 = conditions: Homo sapiens, SK-MEL-28, 48 h, read-out: growth percent
Summary of the method: as §2

OVCAR-5 = conditions: Homo sapiens, OVCAR-5, 48 h, read-out: growth percent
Summary of the method: as §1

NCI/ADR-RES = conditions: Homo sapiens, 48 h, read-out: growth percent
Summary of the method: as §1

SK-OV-3 = conditions: Homo sapiens, SK-OV-3, 48 h, read-out: growth percent
Summary of the method: as §2

786-0 = conditions: Homo sapiens, 786-0, 48 h, read-out: growth percent
Summary of the method: as §1

ACHN = conditions: Homo sapiens, 48 h, read-out: growth percent
Summary of the method: as §1

MDA-MB-231 ATCC = conditions: Homo sapiens, MDA-MB-231, 48 h, read-out: growth percent
Summary of the method: as §1

HS 578T = conditions: Homo sapiens, 48 h, read-out: growth percent
Summary of the method: as §1

T-47D = conditions: Homo sapiens, T47D, 48 h, read-out: growth percent
Summary of the method: as §2

MDA-MB-468 = conditions: Homo sapiens, MDA-MB-468, 48 h, read-out: growth percent
Summary of the method: as §1

| Structure (SMILES) | activity at 10 µM (K-562) | activity at 10 µM (MOLT-4) | activity at 10 µM (SR) | activity at 10 µM (A549/ATCC) | activity at 10 µM (EKVX) | activity at 10 µM (HOP-62) | activity at 10 µM (NCI-H522) | activity at 10 µM (HCC-2998) | activity at 10 µM (SF-295) | activity at 10 µM (SNB-19) | activity at 10 µM (MALME-3M) | activity at 10 µM (SK-MEL-28) | activity at 10 µM (OVCAR-5) | activity at 10 µM (NCI/ADR-RES) | activity at 10 µM (SK-OV-3) | activity at 10 µM (786-0) | activity at 10 µM (MDA-MB-231 ATCC) | activity at 10 µM (HS 578T) | activity at 10 µM (T-47D) | activity at 10 µM (MDA-MB-468) | also measured |
| --- | --- | --- | --- | --- | --- | --- | --- | --- | --- | --- | --- | --- | --- | --- | --- | --- | --- | --- | --- | --- | --- |
| COc1cc(CNC(=O)CCCC/C=C/C(C)C)ccc1OCc1cn(-c2ccc(Br)cc2)nn1 [14k, (E)-N-(4-((1-(4-Bromophenyl)-1H-1,2,3-triazol-4-yl)methoxy)-3-methoxybenzyl)-8-methylnon-6-enamide] | 59.2% | 77.5% | 67.2% | 88.5% | 72.7% | 88.2% | 82.5% | 88.8% | 85.4% | 80.9% | 103% | 100% | 116% | 72% | 74.8% | 92% | 71.3% | 90.5% | 68.4% | 68.2% | activity at 10 µM (ACHN): 87.7% |
| COc1cc(CNC(=O)CCCC/C=C/C(C)C)ccc1OCc1cn(-c2ccccc2F)nn1 [14i, (E)-N-(4-((1-(2-Fluorophenyl)-1H-1,2,3-triazol-4-yl)methoxy)-3-methoxybenzyl)-8-methylnon-6-enamide] | 82.3% | 90.9% | 81.5% | 91.3% | 79.1% | 85% | 77.5% | 97.2% | 99% | 84.8% | 108% | 107% | 103% | 89.8% | 97.8% | 97.2% | 78.7% | 87.7% | 83.1% | 92.8% | activity at 10 µM (ACHN): 83% |
| COc1cc(CNC(=O)CCCC/C=C/C(C)C)ccc1OCc1cn(-c2ccccc2OC)nn1 [14l, (E)-N-(3-Methoxy-4-((1-(2-methoxyphenyl)-1H-1,2,3-triazol-4-yl)methoxy)benzyl)-8-methylnon-6-enamide] | 76.1% | 79.7% | 77.4% | 86% | 89.4% | 88.7% | 63.9% | 117% | 108% | 91.6% | 106% | 116% | 113% | 94.6% | 99.8% | 102% | 95.8% | 83% | 92.2% | 75.5% | – |
| COc1cc(CNC(=O)CCCC/C=C/C(C)C)ccc1OCc1cn(-c2ccc(C(F)(F)F)cc2)nn1 [14g, (E)-N-(3-Methoxy-4-((1-(4-(trifluoromethyl)phenyl)-1H-1,2,3-triazol-4-yl)methoxy)benzyl)-8-methylnon-6-enamide] | 76.3% | 80.3% | 70.4% | 49% | 88.2% | 64.6% | 75.6% | 94.8% | 90.9% | 76.1% | 99.7% | 107% | 96.6% | 48.2% | 91.3% | 2.94% | 75.2% | 70.7% | 84.5% | 70.2% | – |
| COc1cc(CNC(=O)CCCC/C=C/C(C)C)ccc1OCc1cn(-c2ccc(Cl)cc2)nn1 [14a, (E)-N-(4-((1-(4-Chlorophenyl)-1H-1,2,3-triazol-4-yl)methoxy)-3-methoxybenzyl)-8-methylnon-6-enamide] | 66.7% | 82% | 73.5% | 85.3% | 72% | 84% | 65.7% | 113% | 88.3% | 87.7% | 97.8% | 106% | 100% | 78.1% | 91.6% | 92.5% | 79.5% | 90.3% | 71% | 64.9% | activity at 10 µM (ACHN): 59.7% |
| COc1cc(CNC(=O)CCCC/C=C/C(C)C)ccc1OCc1cn(-c2ccc(C)cc2)nn1 [14n, (E)-N-(3-Methoxy-4-((1-(p-tolyl)-1H-1,2,3-triazol-4-yl)methoxy)benzyl)-8-methylnon-6-enamide] | 80% | 83.5% | 75.5% | 84% | 84.8% | 86.4% | 62.1% | 108% | 98.9% | 77.9% | 110% | 114% | 108% | 87.4% | 94.4% | 99.6% | 72.2% | 89.7% | 77.4% | 92.4% | activity at 10 µM (ACHN): 72% |
| COc1cc(CNC(=O)CCCC/C=C/C(C)C)ccc1OCc1cn(-c2ccc(Cl)c(Cl)c2)nn1 [14d, (E)-N-(4-((1-(3,4-Dichlorophenyl)-1H-1,2,3-triazol-4-yl)methoxy)-3-methoxybenzyl)-8-methylnon-6-enamide] | 77.1% | 86.4% | 78.9% | 85.9% | 76.2% | 90.4% | 69.3% | 98.1% | 94.6% | 87.3% | 105% | 104% | 102% | 91.1% | 97.2% | 96.3% | 87.3% | 84% | 87% | 71.6% | – |
| COc1cc(CNC(=O)CCCC/C=C/C(C)C)ccc1OCc1cn(-c2cc(OC)c(OC)c(OC)c2)nn1 [14m, (E)-N-(3-Methoxy-4-((1-(3,4,5-trimethoxyphenyl)-1H-1,2,3-triazol-4-yl)methoxy)benzyl)-8-methylnon-6-enamide] | 79.7% | 92% | 86.6% | 91% | 95.9% | 90.7% | 65.2% | 91.8% | 105% | 85.1% | 98.5% | 108% | 109% | 91.7% | 89.9% | 108% | 92.7% | 69% | 95.8% | 80.4% | – |
| CCc1ccc(-n2cc(COc3ccc(CNC(=O)CCCC/C=C/C(C)C)cc3OC)nn2)cc1 [14o, (E)-N-(4-((1-(4-Ethylphenyl)-1H-1,2,3-triazol-4-yl)methoxy)-3-methoxybenzyl)-8-methylnon-6-enamide] | 78.6% | 79.6% | 87.5% | 88.3% | 82.1% | 94.5% | 65.9% | 99.7% | 100% | 85.7% | 108% | 115% | 112% | 87.7% | 102% | 100% | 88% | 78% | 111% | 79.8% | – |
